Results taken from ChEMBL document CHEMBL3414541, “Discovery of new thienopyrimidinone derivatives displaying antimalarial properties toward both erythrocytic and hepatic stages of Plasmodium” (Eur J Med Chem, 2015).
pIC50: −log10 of the molar value.

Experiments:
[1] = tested on: Toxoplasma gondii; assay: Antitoxoplasmic activity against tachyzoite stage of Toxoplasma gondii PRU transfected with beta galactosidase infected in HFF assessed as parasite growth inhibition after 96 hrs by colorimetric microtiter assay; format: functional
How it was run: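 Confluent HFF monolayers (1×10^4 seeded) were infected with 2×10^3 PRU-β-Gal tachyzoites for 3 h. Compounds from DMSO (final <0.5%) were then added in triplicate for 96 h at 37 °C. CPRG was added at 500 µM final for 24 h more, then A570 read (630 nm reference). IC50 came from non-linear regression, mean of three experiments.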

[2] = tested on: Salmonella typhimurium; assay: Mutagenicity in Salmonella typhimurium TA100 at 2.5 mM after 1 hr by Ames test in presence of S9 fraction; format: toxicity, organism-based; conditions: salmonella enterica subsp. enterica serovar typhimurium, s9, 1 h, 2500 µM
How it was run: (§1)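 Tester strains were grown overnight in nutrient broth. Top agar was added and the mix plated on Vogel-Bonner agar. Revertants were counted after 48 h at 37 °C in the dark. A twofold rise over spontaneous revertants counts as mutagenic.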

[3] = tested on: Leishmania donovani; assay: Antileishmanial activity against promastigote stage of Leishmania donovani assessed as parasite growth inhibition after 72 hrs by MTT assay; format: functional, organism-based
How it was run: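 L. donovani promastigotes were grown at 27 °C in Schneider's medium with 10% FBS. 1×10^6 log-phase cells/well were exposed to compound from DMSO (final <0.5% v/v) for 72 h at 27 °C, in duplicate. MTT was then added for 6 h, formazan dissolved in DMSO, and A570 read (630 nm reference). IC50 came from non-linear regression, mean of three independent experiments.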

[4] = Cytotoxicity against CHO cells assessed as cell viability after 24 hrs by MTT assay; format: cell-based, Cricetulus griseus; conditions: chinese hamster
How it was run: (§2)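 Cells were kept in RPMI with 10% FBS. 5×10^3 cells/well were settled 24 h, then exposed to compound from DMSO (final <0.5%): CHO for 24 h, HepG2 for 72 h, in duplicate. Wells were checked for precipitate. MTT was added for 2 h at 37 °C, formazan dissolved in DMSO, and A570 read (630 nm reference). Viability is % of untreated cells; CC50 from non-linear regression, mean of three experiments.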

[5] = tested on: HepG2; assay: (§3) Cytotoxicity against human HepG2 cells assessed as cell viability after 72 hrs by MTT assay; format: cell-based; conditions: hepg2, 72 h, 72 h, read-out: CC50; how it was run: as §2
[6] = tested on: Salmonella typhimurium; assay: Mutagenicity in Salmonella typhimurium TA97A at 2.5 mM after 1 hr by Ames test in absence of S9 fraction; format: toxicity, organism-based; conditions: salmonella enterica subsp. enterica serovar typhimurium, 2500 µM
How it was run: as §1, with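 “broth. 0.1 mL culture was incubated 1 h at 37 °C with shaking with compound (2.5–25 mM DMSO solutions), with or without 4% S9 mix.” for “broth.”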

[7] = Genotoxicity in DNA (unknown origin) incubated for 24 hrs in dark condition by methyl green displacement assay
How it was run: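 DNA-methyl green (4 mg in 20 mL 0.05 M Tris-HCl pH 7.5 with 7.5 mmol/L MgSO4) was shaken 24 h at 37 °C. It was then added to compound from DMSO (final <0.5%). A630 was read, and read again after 24 h at room temperature in the dark. DC50 is the concentration displacing 50% of methyl green.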

[8] = tested on: Plasmodium falciparum; assay: Antiplasmodial activity against multi-drug resistant Plasmodium falciparum K1 infected in human erythrocytes assessed as parasite growth inhibition after 72 hrs by SYBR Green I dye-based fluorescence assay in presence of ascorbic acid; format: functional, organism-based; conditions: K1, 72 h
How it was run: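 Same SYBR Green I 72 h growth assay on the K1 strain (2% haematocrit, 1% parasitaemia, 37 °C, 6% CO2/14% O2/80% N2, DMSO <0.5%), with 800 µM ascorbic acid in the medium as radical trap. Duplicates; artesunate as positive control; IC50 derived.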

[9] = tested on: Salmonella typhimurium; assay: Mutagenicity in Salmonella typhimurium TA100 at 2.5 mM after 1 hr by Ames test in absence of S9 fraction; format: toxicity, organism-based; conditions: salmonella enterica subsp. enterica serovar typhimurium, 2500 µM
How it was run: as §1, with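 “broth. 0.1 mL culture was incubated 1 h at 37 °C with shaking with compound (2.5–25 mM DMSO solutions), with or without 4% S9 mix.” for “broth.”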

[10] = tested on: Plasmodium falciparum; assay: Antiplasmodial activity against multi-drug resistant Plasmodium falciparum K1 infected in human erythrocytes assessed as parasite growth inhibition after 72 hrs by SYBR Green I dye-based fluorescence assay; format: functional, organism-based; conditions: read-out: IC50
[11] = Inhibition of Plasmodium falciparum DHFR after 48 hrs
How it was run: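 Recombinant S. cerevisiae whose own DHFR is replaced by the P. falciparum DHFR domain was used. 1×10^4 cells were grown in YEPD with compound from DMSO (final <0.5%) at 30 °C for 48 h, in duplicate. Growth was read as A660. IC50 (50% growth inhibition) came from non-linear regression.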

[12] = Selectivity index, ratio of CC50 for human HepG2 cells to IC50 for chloroquine-sensitive Plasmodium falciparum 3D7 infected in human erythrocytes; format: functional
How it was run: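 SI = HepG2 CC50 (72 h MTT) / P. falciparum IC50. […] Cultures were exposed 72 h at 37 °C to compound (DMSO final <0.5%), in duplicate. Growth was read by SYBR Green I lysis fluorescence (ex 497, em 520 nm), from three independent experiments.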

[13] = tested on: Plasmodium falciparum; assay: Antiplasmodial activity against chloroquine-sensitive Plasmodium falciparum 3D7 infected in human erythrocytes assessed as parasite growth inhibition after 72 hrs by SYBR Green I dye-based fluorescence assay; format: functional, organism-based
How it was run: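 Parasites grown in A+ human erythrocytes (2.5% haematocrit) in RPMI 1640 with 25 mM HEPES, 25 mM NaHCO3 and 10% A+ serum, at 37 °C under 6% CO2/14% O2/80% N2. Rings were sorbitol-synchronized. Compounds in DMSO (<0.5% final) were incubated 72 h at 2% haematocrit and 1% parasitaemia. SYBR Green lysis read at ex 497/em 520 nm; duplicates; IC50 from three independent experiments.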

[14] = Selectivity index, ratio of CC50 for human HepG2 cells to IC50 for multi-drug resistant Plasmodium falciparum K1 infected in human erythrocytes
[15] = Inhibition of hemozoin polymerization after 24 hrs by spectroscopic analysis; format: functional
How it was run: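 Hemozoin (4 mM solution in 0.1 M NaOH) was mixed with compound at drug:heme ratios of 1:1 to 8:1, in triplicate. Acetic acid was added to pH 3, and samples were incubated 24 h at 37 °C. Soluble, DMSO-soluble and pellet fractions were separated by centrifugation. Each fraction was quantified at A405 against a hemozoin standard curve. IC50 is 50% decrease in polymerization.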

[16] = tested on: Salmonella typhimurium; assay: Mutagenicity in Salmonella typhimurium TA97A at 2.5 mM after 1 hr by Ames test in presence of S9 fraction; format: toxicity, organism-based; conditions: salmonella enterica subsp. enterica serovar typhimurium, s9, 1 h, 2500 µM; how it was run: as §1
[17] = tested on: Plasmodium yoelii; assay: Antiplasmodial activity against liver stage of Plasmodium yoelii 17X NL sporozoites infected in human HepG2 cells expressing CD81 after 48 hrs by DAPI staining-based immunofluorescence analysis; format: functional, organism-based; conditions: HepG2, 48 h
How it was run: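 HepG2/CD81 cells were grown in D-MEM with 10% FBS. 25×10^3 cells/well went on collagen-coated wells; after 24 h they received compound and 5000 P. yoelii sporozoites together, then were spun 900 × g for 10 min at 4 °C. Treatment was renewed at 3 h and 24 h. At 48 h cells were methanol-fixed, stained with anti-HSP70 immunofluorescence, and parasites counted by microscopy. IC50 is 50% fewer parasites than in 0.5% DMSO controls.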

[18] = as §3; format: cell-based; conditions: HepG2 cells; how it was run: as §2
[19] = Cytotoxicity against human HepG2 cells expressing CD81 assessed as cell viability after 72 hrs by MTT assay; format: cell-based
[20] = Selectivity index, ratio of CC50 for human HepG2 cells expressing CD81 to IC50 for liver stage of Plasmodium yoelii 17X NL sporozoites infected in human HepG2 cells expressing CD81; format: functional
[21] = Cytotoxicity against human HepG2 cells expressing CD81 assessed as cell viability after 72 hrs by CellTiter-glo assay; format: cell-based
[22] = tested on: Plasmodium berghei; assay: Antiplasmodial activity against chloroquine-sensitive Plasmodium berghei NK65 infected in Swiss mouse assessed as reduction in parasitemia at 2.5 mg/kg, ip bid administered for 4 days measured on day 4 by Giemsa staining relative to control; format: functional; design: scale not given: the % may be the effect or the level left; conditions: route intraperitoneal
How it was run: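 Male Swiss mice (20 ± 2 g) were infected on day 0 with 10^7 parasitized cells in 0.9% saline. Groups of 5 were dosed ip at 2.5 mg/kg twice a day from day 0 to day 3.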

[23] = tested on: Plasmodium falciparum; assay: Antiplasmodial activity against multi-drug resistant erythrocytic stage of Plasmodium falciparum K1 isolated from synchronized culture assessed as reduction in parasitemia at 5 X IC50 measured for 32 hrs by spectrophotometric analysis relative to control; format: functional; design: scale not given: the % may be the effect or the level left
How it was run: (§4)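 K1 cultures were synchronized to an 8-h window with 5% D-sorbitol and held in 24-well plates at 0.8% parasitemia and 4% hematocrit. They received 8-h compound pulses (DMSO <0.5%) at successive points of the cycle, then three washes and culture to the ring stage of the next cycle. Fluorescence read at 497/520 nm; % growth inhibition versus DMSO control; chloroquine as positive control.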

[24] = tested on: Plasmodium falciparum; assay: Antiplasmodial activity against multi-drug resistant erythrocytic stage of Plasmodium falciparum K1 isolated from synchronized culture assessed as reduction in parasitemia at 5 X IC50 measured for 8 hrs by spectrophotometric analysis relative to control; format: functional; design: scale not given: the % may be the effect or the level left; how it was run: as §4
[25] = tested on: Plasmodium falciparum; assay: Antiplasmodial activity against multi-drug resistant Plasmodium falciparum K1 after 72 hrs by SYBR Green I dye-based fluorescence assay; conditions: K1, 72 h

SMILES | pIC50 [1] | Activity [2] | pIC50 [3] | CC50 [5] [µM] | Activity [6] | DC50 [7] [µM] | pIC50 [8] | Activity [9] | pIC50 [10] | pIC50 [11] | Ratio CC50/IC50 [12] | pIC50 [13] | Ratio CC50/IC50 [14] | pIC50 [15] | Activity [16] | pIC50 [17] | CC50 at 72 h [18] [µM] | CC50 at 72 h [19] [µM] | Ratio CC50/IC50 [20] | further results
Cc1ccc(-c2cc3nc(NC(C)(C)C)[nH]c(=O)c3s2)cc1 | < 5.00 | Non-toxic | < 5.00 | 25.6 | Non-toxic | > 25000 | 6.70 | Non-toxic | 6.70 | < 3.30 | 183 | 6.85 | 128 | 1.67 | Non-toxic |  |  |  |  | CC50 at 24 h [4]: 27.5 µM
CC(C)(C)Nc1nc2cc(-c3ccc(Cl)cc3)sc2c(=O)[nH]1.O=C(O)/C=C/C(=O)O |  |  |  |  |  |  |  |  | 6.10 |  | 93 | 6.77 | 78 |  |  | 7.22 | 15.6 | > 120 | >2000 | 
CC(C)(C)Nc1nc2cc(-c3ccc(Cl)cc3)sc2c(=O)[nH]1 | < 5.00 | Non-toxic | < 5.00 | 15 | Non-toxic | > 25000 | 6.10 | Non-toxic | 6.10 | < 3.60 | 44 | 6.46 | 19 | < 1.60 | Non-toxic |  |  |  |  | 
CCN(CC)CCCC(C)Nc1ccnc2cc(Cl)ccc12 (centres undefined) [CHLOROQUINE] |  |  |  |  |  |  |  |  |  |  |  |  |  | 2.84 |  | 5.78 |  |  |  | CC50 at 24 h [4]: 155 µM; CC50 at 72 h [21]: 1.6 µM; Activity [22]: 85%
Cc1ccc(-c2cc3nc(NC(C)C)[nH]c(=O)c3s2)cc1 | < 5.00 | Non-toxic | < 5.00 | 49.4 | Non-toxic | > 25000 | 6.05 | Non-toxic | 6.10 | < 3.60 | 202 | 6.61 | 62 | < 1.60 | Non-toxic |  |  |  |  | 
Cc1ccc(-c2cc3nc(NC(C)(C)C)[nH]c(=O)c3s2)cc1.Cl |  |  |  |  |  |  |  |  | 7.35 |  | 686 | 7.46 | 533 |  |  | 7.46 | 24 | > 143 | >4086 | Activity [23]: 30%; Activity [24]: 41%; Activity [22]: 45%
Cc1ccc(-c2cc3nc(NC(C)C)[nH]c(=O)c3s2)cc1.O=C(O)/C=C/C(=O)O |  |  |  |  |  |  |  |  | 6.10 |  | 148 |  | 135 |  |  | 6.92 | 26.9 | > 111 | >925 | pIC50 ([13]; Plasmodium falciparum, 3D7, 72 h): 6.74
CN(C)c1nc2cc(-n3cnc4cc(-c5ccc(Cl)cc5)sc4c3=O)ccc2n1CCCN1CCCC1 |  |  |  |  |  |  |  |  |  |  |  |  |  |  |  |  |  |  |  | pIC50 [25]: > 5.00
